Experimental data as given in ChEMBL document CHEMBL5154665, “Design, synthesis, biochemical evaluation, radiolabeling and in vivo imaging with high affinity class-IIa histone deacetylase inhibitor for molecular imaging and targeted therapy” (Eur J Med Chem, 2022).

Legend:
[1] = target: Class 1 histone deacetylase (Homo sapiens, UniProt Q13547+O15379+Q92769+Q9BY41); test: Inhibition of HDAC class 1 in human HT-29 cells using Boc-Lys-Ac as substrate incubated for 3 hrs by microplate reader assay; type: cell-based
[2] = Inhibition of HDAC class 2a in human HT-29 cells using Boc-Lys-TFA as substrate incubated for 3 hrs by microplate reader assay; type: cell-based; conditions: HT-29, 3 h
[3] = Inhibition of HDAC class 2b in human HT-29 cells using Boc-Lys-Ac as substrate incubated for 3 hrs by microplate reader assay; type: cell-based; conditions: HT-29, 3 h
Histone deacetylase 8 = target: T1, Histone deacetylase 8 (Homo sapiens, UniProt Q9BY41); test: Inhibition of recombinant human HDAC8 using fluorogenic substrate by fluorescence microplate reader assay
T1 sequence (Q9BY41 whole entry): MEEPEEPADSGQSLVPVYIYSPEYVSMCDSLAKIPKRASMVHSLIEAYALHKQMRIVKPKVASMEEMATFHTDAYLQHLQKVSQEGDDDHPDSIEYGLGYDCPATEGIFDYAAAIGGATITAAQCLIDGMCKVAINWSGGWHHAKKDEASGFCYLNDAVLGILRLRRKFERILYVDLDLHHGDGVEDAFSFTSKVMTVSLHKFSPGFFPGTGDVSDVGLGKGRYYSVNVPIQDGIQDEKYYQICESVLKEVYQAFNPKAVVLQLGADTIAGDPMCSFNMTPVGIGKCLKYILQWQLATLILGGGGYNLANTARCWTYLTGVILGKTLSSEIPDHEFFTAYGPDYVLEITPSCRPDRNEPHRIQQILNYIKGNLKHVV
Outline: (§1)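 Recombinant human HDAC isoforms were tested at 9 inhibitor dilutions in commercial fluorogenic enzyme kits, per the manufacturer's protocol. For class IIa enzymes, deacetylation of a TFA-lysine substrate lets trypsin release a fluorophore, read on a microplate reader. IC50 came from a nonlinear fit of % HDAC activity inhibition against compound concentration.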

Histone deacetylase 1 = Histone deacetylase 1 (Homo sapiens, UniProt Q13547); test: Inhibition of recombinant human HDAC1 using fluorogenic substrate by fluorescence microplate reader assay; outline: as §1
Sequence of Histone deacetylase 1 (Q13547 whole entry): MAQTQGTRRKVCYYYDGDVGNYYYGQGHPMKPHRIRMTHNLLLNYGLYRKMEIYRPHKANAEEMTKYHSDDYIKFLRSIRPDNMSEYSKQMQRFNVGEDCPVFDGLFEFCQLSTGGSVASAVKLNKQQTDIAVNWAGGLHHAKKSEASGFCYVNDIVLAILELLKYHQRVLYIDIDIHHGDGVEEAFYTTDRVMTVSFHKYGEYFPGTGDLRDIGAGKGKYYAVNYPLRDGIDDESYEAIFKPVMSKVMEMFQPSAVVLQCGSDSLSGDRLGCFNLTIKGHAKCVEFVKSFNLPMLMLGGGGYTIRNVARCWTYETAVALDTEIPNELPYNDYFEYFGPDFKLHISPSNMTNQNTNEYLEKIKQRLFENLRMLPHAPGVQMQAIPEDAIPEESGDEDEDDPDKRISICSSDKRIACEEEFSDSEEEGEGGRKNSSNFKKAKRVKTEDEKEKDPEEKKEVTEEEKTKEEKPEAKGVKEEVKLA

[4] = target: T2, Protein deacetylase HDAC6 (Homo sapiens, UniProt Q9UBN7); test: Inhibition of recombinant human HDAC6 using fluorogenic substrate by fluorescence microplate reader assay; outline: as §1
T2 sequence (Q9UBN7 whole entry): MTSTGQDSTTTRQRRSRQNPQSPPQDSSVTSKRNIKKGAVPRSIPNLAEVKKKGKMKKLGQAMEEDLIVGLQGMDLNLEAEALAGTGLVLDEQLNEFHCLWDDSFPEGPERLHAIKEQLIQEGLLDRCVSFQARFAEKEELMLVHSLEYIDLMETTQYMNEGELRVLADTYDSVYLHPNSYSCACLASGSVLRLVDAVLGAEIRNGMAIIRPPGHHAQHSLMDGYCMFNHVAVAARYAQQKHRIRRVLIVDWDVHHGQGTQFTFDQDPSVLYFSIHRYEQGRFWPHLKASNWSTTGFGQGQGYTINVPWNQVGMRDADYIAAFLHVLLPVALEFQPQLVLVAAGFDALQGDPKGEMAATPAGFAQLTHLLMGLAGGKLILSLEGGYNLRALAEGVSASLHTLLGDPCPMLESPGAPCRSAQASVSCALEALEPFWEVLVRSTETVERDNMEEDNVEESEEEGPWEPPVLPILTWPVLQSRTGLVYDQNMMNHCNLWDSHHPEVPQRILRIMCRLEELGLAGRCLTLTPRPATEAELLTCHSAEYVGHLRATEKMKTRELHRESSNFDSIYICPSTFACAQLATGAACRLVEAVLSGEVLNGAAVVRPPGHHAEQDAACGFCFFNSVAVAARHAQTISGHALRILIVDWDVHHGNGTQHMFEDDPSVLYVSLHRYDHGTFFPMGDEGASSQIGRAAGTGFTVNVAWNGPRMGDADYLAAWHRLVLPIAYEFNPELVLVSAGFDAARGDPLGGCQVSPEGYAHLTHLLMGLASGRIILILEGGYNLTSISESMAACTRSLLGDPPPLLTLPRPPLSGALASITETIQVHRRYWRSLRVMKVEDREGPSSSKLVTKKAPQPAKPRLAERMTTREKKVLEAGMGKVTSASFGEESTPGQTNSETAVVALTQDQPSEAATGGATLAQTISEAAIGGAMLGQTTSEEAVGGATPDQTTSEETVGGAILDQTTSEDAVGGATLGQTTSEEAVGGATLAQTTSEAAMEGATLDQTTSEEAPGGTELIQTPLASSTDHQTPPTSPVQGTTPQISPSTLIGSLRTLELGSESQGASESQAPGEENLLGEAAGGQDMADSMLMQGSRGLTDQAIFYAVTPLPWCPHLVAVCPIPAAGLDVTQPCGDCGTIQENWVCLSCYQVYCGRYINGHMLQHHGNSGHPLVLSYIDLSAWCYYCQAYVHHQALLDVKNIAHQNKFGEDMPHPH

Histone deacetylase 9 = Histone deacetylase 9 (Homo sapiens, UniProt Q9UKV0); test: Inhibition of recombinant human HDAC9 using fluorogenic substrate by fluorescence microplate reader assay; outline: as §1
Sequence of Histone deacetylase 9 (Q9UKV0 whole entry): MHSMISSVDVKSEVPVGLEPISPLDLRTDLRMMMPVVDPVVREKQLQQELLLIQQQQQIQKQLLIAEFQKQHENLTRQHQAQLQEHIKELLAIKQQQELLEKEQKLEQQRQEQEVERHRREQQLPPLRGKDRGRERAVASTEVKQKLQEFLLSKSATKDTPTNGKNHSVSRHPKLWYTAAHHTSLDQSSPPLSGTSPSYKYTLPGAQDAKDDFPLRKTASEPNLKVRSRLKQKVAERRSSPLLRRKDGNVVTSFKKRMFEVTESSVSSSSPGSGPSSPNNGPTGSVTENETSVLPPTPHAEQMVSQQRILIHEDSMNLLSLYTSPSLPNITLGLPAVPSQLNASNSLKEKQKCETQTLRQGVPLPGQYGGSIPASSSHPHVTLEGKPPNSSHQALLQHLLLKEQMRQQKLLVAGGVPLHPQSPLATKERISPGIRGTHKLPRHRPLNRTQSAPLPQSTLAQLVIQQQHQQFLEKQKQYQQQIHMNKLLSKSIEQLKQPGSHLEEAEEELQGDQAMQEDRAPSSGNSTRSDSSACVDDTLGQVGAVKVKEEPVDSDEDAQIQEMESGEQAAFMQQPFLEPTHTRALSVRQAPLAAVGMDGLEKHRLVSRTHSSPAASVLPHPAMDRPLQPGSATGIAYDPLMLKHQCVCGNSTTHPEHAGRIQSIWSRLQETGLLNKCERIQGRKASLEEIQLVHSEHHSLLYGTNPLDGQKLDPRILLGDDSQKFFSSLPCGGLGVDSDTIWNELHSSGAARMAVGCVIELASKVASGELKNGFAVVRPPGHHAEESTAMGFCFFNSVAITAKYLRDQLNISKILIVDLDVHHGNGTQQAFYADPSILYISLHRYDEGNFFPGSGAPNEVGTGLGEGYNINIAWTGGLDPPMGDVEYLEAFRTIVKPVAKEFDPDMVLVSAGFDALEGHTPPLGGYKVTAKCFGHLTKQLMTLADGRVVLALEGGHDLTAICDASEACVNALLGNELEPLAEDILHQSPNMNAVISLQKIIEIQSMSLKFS

Histone deacetylase 11 = target: T3, Histone deacetylase 11 (Homo sapiens, UniProt Q96DB2); test: Inhibition of recombinant human HDAC11 using fluorogenic substrate by fluorescence microplate reader assay; outline: as §1
T3 sequence (Q96DB2 whole entry): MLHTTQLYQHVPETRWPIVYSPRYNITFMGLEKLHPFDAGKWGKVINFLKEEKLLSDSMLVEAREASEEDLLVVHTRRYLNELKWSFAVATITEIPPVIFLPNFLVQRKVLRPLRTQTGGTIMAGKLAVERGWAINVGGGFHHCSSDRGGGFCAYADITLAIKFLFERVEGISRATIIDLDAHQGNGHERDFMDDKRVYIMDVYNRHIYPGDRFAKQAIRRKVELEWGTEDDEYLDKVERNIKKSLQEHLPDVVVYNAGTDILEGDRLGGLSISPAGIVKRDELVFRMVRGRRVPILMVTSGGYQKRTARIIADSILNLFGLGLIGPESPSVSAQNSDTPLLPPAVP

Histone deacetylase 4 = Histone deacetylase 4 (Homo sapiens, UniProt P56524); test: Inhibition of recombinant human HDAC4 using fluorogenic substrate by fluorescence microplate reader assay; outline: as §1
Sequence of Histone deacetylase 4 (P56524 whole entry): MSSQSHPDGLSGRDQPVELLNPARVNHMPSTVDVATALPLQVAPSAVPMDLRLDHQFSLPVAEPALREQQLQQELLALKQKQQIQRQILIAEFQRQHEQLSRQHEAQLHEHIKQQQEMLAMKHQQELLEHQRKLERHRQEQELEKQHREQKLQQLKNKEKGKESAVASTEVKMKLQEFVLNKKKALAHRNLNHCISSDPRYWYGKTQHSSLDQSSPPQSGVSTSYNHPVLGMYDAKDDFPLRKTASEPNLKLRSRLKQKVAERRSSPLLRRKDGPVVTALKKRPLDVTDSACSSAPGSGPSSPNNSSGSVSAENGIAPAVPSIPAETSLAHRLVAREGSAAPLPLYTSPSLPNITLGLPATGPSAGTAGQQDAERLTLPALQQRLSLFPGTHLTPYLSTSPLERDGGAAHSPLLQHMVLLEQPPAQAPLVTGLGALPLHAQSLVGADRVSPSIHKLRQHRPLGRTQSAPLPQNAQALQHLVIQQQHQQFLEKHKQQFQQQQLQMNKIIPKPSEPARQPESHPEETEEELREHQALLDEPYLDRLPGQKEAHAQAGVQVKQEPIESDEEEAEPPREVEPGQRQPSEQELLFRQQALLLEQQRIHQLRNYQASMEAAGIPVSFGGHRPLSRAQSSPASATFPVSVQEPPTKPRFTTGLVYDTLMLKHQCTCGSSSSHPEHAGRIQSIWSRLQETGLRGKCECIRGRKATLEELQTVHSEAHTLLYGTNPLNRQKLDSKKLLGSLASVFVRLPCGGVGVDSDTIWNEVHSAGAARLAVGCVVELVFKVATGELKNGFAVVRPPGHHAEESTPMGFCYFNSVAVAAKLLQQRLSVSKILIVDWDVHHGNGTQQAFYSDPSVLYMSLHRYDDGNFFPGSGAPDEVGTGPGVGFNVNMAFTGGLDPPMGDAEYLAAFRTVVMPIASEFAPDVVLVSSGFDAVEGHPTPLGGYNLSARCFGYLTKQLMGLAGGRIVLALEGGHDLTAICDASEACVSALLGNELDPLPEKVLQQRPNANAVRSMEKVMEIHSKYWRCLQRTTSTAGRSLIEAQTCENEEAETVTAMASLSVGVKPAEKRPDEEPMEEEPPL

Histone deacetylase 2 = Histone deacetylase 2 (Homo sapiens, UniProt Q92769); test: Inhibition of recombinant human HDAC2 using fluorogenic substrate by fluorescence microplate reader assay; outline: as §1
Sequence of Histone deacetylase 2 (Q92769 whole entry): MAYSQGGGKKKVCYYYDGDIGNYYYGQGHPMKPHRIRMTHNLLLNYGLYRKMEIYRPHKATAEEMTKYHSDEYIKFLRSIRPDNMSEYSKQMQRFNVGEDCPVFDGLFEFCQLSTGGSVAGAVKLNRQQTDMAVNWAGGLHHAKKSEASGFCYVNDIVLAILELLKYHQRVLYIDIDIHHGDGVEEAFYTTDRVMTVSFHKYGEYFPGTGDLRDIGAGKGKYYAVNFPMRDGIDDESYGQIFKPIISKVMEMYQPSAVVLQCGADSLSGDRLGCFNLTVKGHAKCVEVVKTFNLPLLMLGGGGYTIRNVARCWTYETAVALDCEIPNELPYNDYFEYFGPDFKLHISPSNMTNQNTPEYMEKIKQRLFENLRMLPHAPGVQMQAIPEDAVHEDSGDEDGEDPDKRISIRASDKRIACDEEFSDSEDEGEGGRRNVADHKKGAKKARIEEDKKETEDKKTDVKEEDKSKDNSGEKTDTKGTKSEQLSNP

Histone deacetylase 5 = Histone deacetylase 5 (Homo sapiens, UniProt Q9UQL6); test: Inhibition of recombinant human HDAC5 using fluorogenic substrate by fluorescence microplate reader assay; outline: as §1
Sequence of Histone deacetylase 5 (Q9UQL6 whole entry): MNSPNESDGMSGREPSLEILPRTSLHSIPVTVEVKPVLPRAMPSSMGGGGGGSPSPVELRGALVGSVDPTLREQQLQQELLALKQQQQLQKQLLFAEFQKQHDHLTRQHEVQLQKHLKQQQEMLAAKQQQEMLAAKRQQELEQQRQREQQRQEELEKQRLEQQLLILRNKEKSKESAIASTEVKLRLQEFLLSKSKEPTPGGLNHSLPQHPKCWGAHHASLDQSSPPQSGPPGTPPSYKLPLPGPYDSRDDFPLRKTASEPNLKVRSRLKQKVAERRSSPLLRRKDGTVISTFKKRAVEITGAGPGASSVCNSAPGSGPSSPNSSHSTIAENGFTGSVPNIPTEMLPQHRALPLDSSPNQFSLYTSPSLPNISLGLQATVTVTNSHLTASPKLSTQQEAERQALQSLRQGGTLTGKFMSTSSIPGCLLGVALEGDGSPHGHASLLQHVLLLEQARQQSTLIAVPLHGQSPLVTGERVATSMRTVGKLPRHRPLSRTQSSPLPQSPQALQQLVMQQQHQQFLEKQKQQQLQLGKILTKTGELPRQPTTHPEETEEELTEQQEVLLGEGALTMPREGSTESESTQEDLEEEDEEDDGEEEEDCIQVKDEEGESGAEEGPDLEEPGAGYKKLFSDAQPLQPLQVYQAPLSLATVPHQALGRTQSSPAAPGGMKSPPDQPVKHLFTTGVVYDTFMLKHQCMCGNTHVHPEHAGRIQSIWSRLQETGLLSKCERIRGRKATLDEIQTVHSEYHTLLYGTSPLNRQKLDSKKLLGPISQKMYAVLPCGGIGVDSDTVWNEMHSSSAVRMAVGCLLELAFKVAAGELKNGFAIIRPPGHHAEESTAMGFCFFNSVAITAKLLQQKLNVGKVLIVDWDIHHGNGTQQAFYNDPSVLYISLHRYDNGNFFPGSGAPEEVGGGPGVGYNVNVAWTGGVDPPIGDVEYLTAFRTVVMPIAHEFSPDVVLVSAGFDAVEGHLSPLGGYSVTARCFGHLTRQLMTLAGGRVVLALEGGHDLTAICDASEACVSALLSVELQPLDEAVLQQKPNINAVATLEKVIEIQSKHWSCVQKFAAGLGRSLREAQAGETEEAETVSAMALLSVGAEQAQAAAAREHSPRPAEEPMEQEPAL

Histone deacetylase 3 = Histone deacetylase 3 (Homo sapiens, UniProt O15379); test: Inhibition of recombinant human HDAC3 using fluorogenic substrate by fluorescence microplate reader assay; outline: as §1
Sequence of Histone deacetylase 3 (O15379 whole entry): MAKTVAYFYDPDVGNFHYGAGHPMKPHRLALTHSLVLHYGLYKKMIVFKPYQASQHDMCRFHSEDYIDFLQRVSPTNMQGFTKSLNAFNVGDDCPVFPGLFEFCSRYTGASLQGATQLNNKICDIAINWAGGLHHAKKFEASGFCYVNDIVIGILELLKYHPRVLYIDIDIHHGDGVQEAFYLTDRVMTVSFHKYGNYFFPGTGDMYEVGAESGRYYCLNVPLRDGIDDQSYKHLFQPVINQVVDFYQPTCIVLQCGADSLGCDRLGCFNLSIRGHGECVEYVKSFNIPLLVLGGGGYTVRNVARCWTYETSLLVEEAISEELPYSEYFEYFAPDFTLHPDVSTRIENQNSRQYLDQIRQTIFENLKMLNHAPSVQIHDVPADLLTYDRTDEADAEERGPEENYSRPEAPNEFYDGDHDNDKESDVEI

[5] = target: T4, Polyamine deacetylase HDAC10 (Homo sapiens, UniProt Q969S8); test: Inhibition of recombinant human HDAC10 using fluorogenic substrate by fluorescence microplate reader assay; outline: as §1
T4 sequence (Q969S8 whole entry): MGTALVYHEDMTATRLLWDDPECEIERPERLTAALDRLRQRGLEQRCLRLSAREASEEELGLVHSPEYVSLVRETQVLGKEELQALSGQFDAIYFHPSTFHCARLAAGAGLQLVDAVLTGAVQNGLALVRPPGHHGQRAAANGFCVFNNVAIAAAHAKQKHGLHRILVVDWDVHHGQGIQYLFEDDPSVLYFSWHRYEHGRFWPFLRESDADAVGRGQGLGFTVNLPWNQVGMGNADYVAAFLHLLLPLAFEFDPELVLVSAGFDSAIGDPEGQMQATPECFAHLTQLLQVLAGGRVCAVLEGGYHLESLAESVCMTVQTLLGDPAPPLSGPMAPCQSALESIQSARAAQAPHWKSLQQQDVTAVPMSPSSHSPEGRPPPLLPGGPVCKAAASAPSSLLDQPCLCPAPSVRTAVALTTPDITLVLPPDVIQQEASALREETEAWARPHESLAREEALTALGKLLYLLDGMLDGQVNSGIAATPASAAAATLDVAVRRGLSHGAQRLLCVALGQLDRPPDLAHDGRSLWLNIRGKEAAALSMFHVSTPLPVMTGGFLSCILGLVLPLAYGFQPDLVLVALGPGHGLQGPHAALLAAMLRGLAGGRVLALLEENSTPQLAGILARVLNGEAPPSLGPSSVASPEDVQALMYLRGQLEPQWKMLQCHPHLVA

COC[C@@H](NC(=O)c1ccc(-c2noc(C(F)(F)F)n2)cc1)C(=O)NCc1ccc(F)cc1
IC50 [1]: > 15000 nM
IC50 [2]: 233 nM
IC50 [3]: > 15000 nM

CC(CN(C)Cc1ccccc1)NC(=O)c1ccc(-c2noc(C(F)(F)F)n2)cc1 (stereo unspecified)
IC50 [1]: > 50000 nM
IC50 [2]: 395 nM
IC50 [3]: > 50000 nM

CN(Cc1ccccc1)C(=O)C(C)(C)CNC(=O)c1cccc(-c2noc(C(F)(F)F)n2)c1
IC50 [1]: > 50000 nM
IC50 [2]: > 50000 nM
IC50 [3]: > 50000 nM

CC(C)(CNC(=O)c1ccc(-c2noc(C(F)(F)F)n2)cc1)c1coc(-c2ccccc2)n1
IC50 [1]: > 15000 nM
IC50 [2]: > 5000 nM
IC50 [3]: > 15000 nM

C[C@H](CN(C)Cc1ccccc1)NC(=O)c1ccc(-c2noc(C(F)(F)F)n2)nc1
IC50 [1]: > 50000 nM
IC50 [2]: 147 nM
IC50 [3]: > 50000 nM

CC(C)(CNC(=O)c1ccc(-c2noc(C(F)(F)F)n2)cc1)C(=O)NCc1ccccc1
IC50 [1]: > 15000 nM
IC50 [2]: 768 nM
IC50 [3]: > 15000 nM

CN(Cc1ccccc1)C(=O)CCNC(=O)c1cccc(-c2noc(C(F)(F)F)n2)c1
IC50 [1]: > 50000 nM
IC50 [2]: > 50000 nM
IC50 [3]: > 50000 nM

CN(Cc1ccccc1)C(=O)C(C)(C)CNC(=O)c1ccc(-c2noc(C(F)(F)F)n2)cc1
IC50 [1]: > 15000 nM
IC50 [2]: 933 nM
IC50 [3]: > 15000 nM

C[C@H](CN(C)Cc1ccccc1)NC(=O)c1ccc(-c2noc(C(F)(F)Cl)n2)cc1
IC50 [1]: > 2000 nM
IC50 [2]: > 2000 nM
IC50 [3]: > 2000 nM

C[C@H](CN(C)Cc1ccc(F)cc1)NC(=O)c1ccc(-c2noc(C(F)(F)F)n2)cc1
IC50 [1]: > 15000 nM
IC50 [2]: 59 nM
IC50 [3]: > 15000 nM

C[C@@H](NC(=O)c1ccc(-c2noc(C(F)(F)F)n2)cc1)C(=O)NCc1ccccc1
IC50 [1]: > 15000 nM
IC50 [2]: 953 nM
IC50 [3]: > 15000 nM

COC[C@@H](NC(=O)c1ccc(-c2noc(C(F)(F)F)n2)nc1)C(=O)NCc1ccccc1
IC50 [1]: > 15000 nM
IC50 [2]: 1710 nM
IC50 [3]: > 15000 nM

C[C@H](CN(C)Cc1ccccc1)NC(=O)c1cccc(-c2noc(C(F)(F)F)n2)c1
IC50 [1]: > 50000 nM
IC50 [2]: > 50000 nM
IC50 [3]: > 50000 nM

CN(Cc1ccccc1)C(=O)CCNC(=O)c1ccc(-c2noc(C(F)(F)F)n2)cc1
IC50 [1]: > 15000 nM
IC50 [2]: 905 nM
IC50 [3]: > 15000 nM

C[C@H](CN(C)Cc1ccccc1)NC(=O)c1ccc(-c2noc(C(F)(F)F)n2)cc1
IC50 [1]: > 15000 nM
IC50 (Histone deacetylase 8): > 600 nM
IC50 (Histone deacetylase 1): > 600 nM
IC50 [4]: > 600 nM
IC50 [2]: 46 nM
IC50 (Histone deacetylase 9): 0.9 nM
IC50 (Histone deacetylase 11): > 600 nM
IC50 (Histone deacetylase 4): 0.08 nM
IC50 (Histone deacetylase 2): > 600 nM
IC50 [3]: > 15000 nM
IC50 (Histone deacetylase 5): 1.2 nM
IC50 (Histone deacetylase 3): > 600 nM
IC50 [5]: > 600 nM

C[C@H](CN(C)Cc1ccccc1)NC(=O)c1ccc(-c2noc(C(F)(F)Br)n2)cc1
IC50 [1]: > 5000 nM
IC50 [2]: > 5000 nM
IC50 [3]: > 5000 nM

COC[C@@H](NC(=O)c1ccc(-c2noc(C(F)(F)F)n2)cc1)C(=O)NCc1ccccc1
IC50 [1]: > 15000 nM
IC50 [2]: 537 nM
IC50 [3]: > 15000 nM
